Source: ChEMBL document CHEMBL1157249, “Alpha-glucosidase inhibitory anthranols, kenganthranols A-C, from the stem bark of Harungana madagascariensis” (J Nat Prod, 2006)
Calls of active or inactive are those of the source. No cut-off for these calls is given here.

Legend:
Saccharomyces [1] = test: Inhibition of Saccharomyces sp. alpha glucosidase at 800 uM by spectrophotometry
[2] = (§1) Inhibition of Saccharomyces sp. alpha glucosidase by spectrophotometry
Summary of the method: (§2)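 Yeast (Saccharomyces sp.) α-glucosidase, 250 units/mL, in 50 mM sodium phosphate buffer with 100 mM NaCl, pH 6.9, 37 °C; substrate […] p-nitrophenyl α-D-glucopyranoside. Hydrolysis followed continuously as absorbance increase at 400 nm. 1-Deoxynojirimycin (0.425 mM) and acarbose (0.78 mM) served as positive controls. Modified literature method.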

Saccharomyces [3] = test: as §1; summary of the method: as §2

Row | SMILES | Activity (Saccharomyces [1]) | IC50 [2] [µM] | Activity (Saccharomyces [3])
1 | COc1cc2c(c(O)c1/C=C/C(C)C)C(=O)c1c(O)cc(C)cc1C2=O | inactive | – | –
2 | COc1cc2c(c(O)c1CC(=O)C(C)C)C(=O)c1c(O)cc(C)cc1C2=O | inactive | – | –
3 | O=c1c2cc(O)ccc2oc2cccc(O)c12 | inactive | – | –
4 | C[C@H]1O[C@H](O[C@H]2[C@H](O)[C@@H](O)[C@@H](O[C@H]3[C@H](O)[C@@H](O)C(O)O[C@@H]3CO)O[C@@H]2CO)[C@H](O)[C@@H](O)[C@@H]1N[C@H]1C=C(CO)C(O)[C@H](O)[C@H]1O (single isomer, unassigned) [ACARBOSE] | – | 780 | –
5 | OC[C@H]1NC[C@H](O)[C@@H](O)[C@@H]1O [DUVOGLUSTAT] | – | 426 | –
6 | CC(C)=CCc1c(C)cc(O)c2c(O)c3c(cc12)C(CC=C(C)C)(CC=C(C)C)C(O)=CC3=O [HARUNGANIN] | – | 6 | Dose-dependent effect
7 | CC(C)=CCc1c(C)c(CC=C(C)C)c2c(c1O)C(=O)c1c(O)cc(O)c(CC=C(C)C)c1C2 [HARUNGANOL B] | – | 12 | Dose-dependent effect
8 | CC(C)=CCc1c(O)c(CC=C(C)C)c2c(c1O)C(=O)c1c(O)cc(C)c(CC=C(C)C)c1C2O (stereo not given) [KENGANTHRANOL B] | – | 6.3 | Dose-dependent effect
9 | COC1c2c(CC=C(C)C)c(C)cc(O)c2C(=O)c2c(O)cc3c(c21)CC(C(C)(C)O)O3 (stereo not given) [KENGANTHRANOL C] | – | 21.9 | Dose-dependent effect
10 | COc1cc(O)c2c(c1)C(=O)c1cc(C)cc(O)c1C2=O [PHYSCION] | – | 192 | Dose-dependent effect
